The values below come from ChEMBL document CHEMBL1159037, “Synthesis and biological evaluation of novel allophenylnorstatine-based HIV-1 protease inhibitors incorporating high affinity P2-ligands” (Bioorg Med Chem Lett, 2010).

pIC50, pKi: −log10 of the molar value.

The test system of test [1] is Human immunodeficiency virus 1. Put plainly: Antiviral activity against multi drug-resistant HIV1 isolate of subtype G in PHA-stimulated human PBMC assessed as inhibition of p24 antigen production. Type of test: functional, organism-based. The conditions noted are these: Human immunodeficiency virus 1, isolate G.
Test [2] concerns Human immunodeficiency virus 1. Put plainly: Antiviral activity against multi drug-resistant HIV1 isolate of subtype TM in PHA-stimulated human PBMC assessed as inhibition of p24 antigen production. The following applies: Human immunodeficiency virus 1, isolate TM. The test is classed as functional, organism-based.
Test [3] deals with Human immunodeficiency virus 1. Put plainly: Ratio of IC50 for multi drug-resistant HIV1 isolate of subtype TM to IC50 for wild type HIV1 isolate ERS104pre. Type of test: functional. An outline of the steps: (§1)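 Each assay run in duplicate; values are means (±1 SD) from two or three independent experiments. Fold change is the IC50 against each drug-resistant isolate divided by the IC50 against wild-type HIV-1 ERS104pre.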

The test system of test [4] is Human immunodeficiency virus 1. Put plainly: Antiviral activity against multi drug-resistant HIV1 isolate of subtype MM in PHA-stimulated human PBMC assessed as inhibition of p24 antigen production. The test is classed as functional, organism-based. The conditions noted are these: Human immunodeficiency virus 1, isolate MM.
In test [5] the test system is Human immunodeficiency virus 1. Put plainly: Antiviral activity against multi drug-resistant HIV1 isolate of subtype C in PHA-stimulated human PBMC assessed as inhibition of p24 antigen production. Type of test: functional, organism-based. The following applies: Human immunodeficiency virus 1, isolate C.
Test [6] relates to Human immunodeficiency virus 1. Put plainly: Ratio of IC50 for multi drug-resistant HIV1 isolate of subtype G to IC50 for wild type HIV1 isolate ERS104pre. The test is classed as functional. Summed up: as §1
Test [7] deals with Human immunodeficiency virus 1. Put plainly: Antiviral activity against wild type HIV1 isolate ERS104pre in PHA-stimulated human PBMC assessed as inhibition of p24 antigen production. Type of test: functional, organism-based. The following applies: Human immunodeficiency virus 1, isolate ERS104pre.
Test [8] relates to Human immunodeficiency virus 1. Put plainly: Ratio of IC50 for multi drug-resistant HIV1 isolate of subtype MM to IC50 for wild type HIV1 isolate ERS104pre. The test is classed as functional. An outline of the steps: as §1
In test [9] the test system is Human immunodeficiency virus 1. Put plainly: Ratio of IC50 for multi drug-resistant HIV1 isolate of subtype JSL to IC50 for wild type HIV1 isolate ERS104pre. Type of test: functional. Summed up: as §1
The test system of test [10] is Human immunodeficiency virus 1. Put plainly: Ratio of IC50 for multi drug-resistant HIV1 isolate of subtype C to IC50 for wild type HIV1 isolate ERS104pre. The test is classed as functional. An outline of the steps: as §1
In test [11] the test system is Human immunodeficiency virus 1. Put plainly: Antiviral activity against HIV1 LAI in human MT2 cells after 7 days by MTT assay. The test is classed as functional, organism-based. The conditions noted are these: Human immunodeficiency virus 1, LAI, MT2, 168 h. Summed up: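 Human T-lymphoid MT-2 cells were exposed to 100 TCID50 of HIV-1LAI and cultured in the presence of each protease inhibitor. IC50 was determined by MTT assay. Values are means of at least three experiments.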
Background: Tetrazolium dyes change colour on reduction, which living cells bring about.

For test [12], the system named is Human immunodeficiency virus 1. Put plainly: Antiviral activity against multi drug-resistant HIV1 isolate of subtype JSL in PHA-stimulated human PBMC assessed as inhibition of p24 antigen production. The following applies: Human immunodeficiency virus 1, isolate JSL. Type of test: functional, organism-based.
The next test has as its target Protease (Human immunodeficiency virus 1, UniProt Q9YQ12). Put plainly: Inhibition of HIV1 protease.

Sequence of Protease (Q9YQ12 whole entry): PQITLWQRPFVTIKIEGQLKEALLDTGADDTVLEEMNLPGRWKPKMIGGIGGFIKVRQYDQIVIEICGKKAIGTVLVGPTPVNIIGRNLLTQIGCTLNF

Consider `CC(C)CN(C[C@@H](O)[C@H](Cc1ccccc1)NC(=O)O[C@H]1CCOC1)S(=O)(=O)c1ccc(N)cc1`, for which the pIC50 – broadly, −log10 of the IC50, conventionally taken in molar units – in test [1] was 6.41; in test [2], 6.39; in test [4], 6.50; in test [5], 6.46; in test [7], 7.35. For the same molecule, the “Ratio IC50” value in test [3] is recorded as 9; in test [6], 9; in [8], 7; in test [9] it was 12; in test [10] it was 8.
For `Cc1ccccc1CNC(=O)[C@H]1N(C(=O)[C@@H](O)[C@H](Cc2ccccc2)NC(=O)O[C@H]2CO[C@H]3OCC[C@H]32)CSC1(C)C`, the pIC50 in test [1] is 7.54; in test [2], 7.19; in test [4] it was 7.38; in [11] it was 8.05; in test [5], 7.21; in test [7], 7.51. The pIC50 in test [12] is 6.63. Moreover, the “Ratio IC50” value in test [3] worked out at 2; in [6], 1; in test [8], 1; in [9] it was 8; in test [10] it was 2. Moreover, at Protease, the pKi (in general, −log10 of the Ki, conventionally taken in molar units) was 11.28.
As to `COc1ccc(CNC(=O)[C@H]2N(C(=O)[C@@H](O)[C@H](Cc3ccccc3)NC(=O)O[C@H]3CO[C@H]4OCC[C@H]43)CSC2(C)C)c(C)c1`, the pIC50 in test [11] is 7.29. The molecule further showed a negative-log Ki (pKi) on Protease of 8.69.
At Protease, `Cc1ccccc1CNC(=O)[C@H]1N(C(=O)[C@@H](O)[C@H](Cc2ccccc2)NC(=O)O[C@@H]2CCOCOC2)CSC1(C)C` gave a pKi of 9.11.
On the same count and under the same terms, under `Cc1ccccc1CNC(=O)[C@H]1N(C[C@@H](O)[C@H](Cc2ccccc2)NC(=O)O[C@H]2CO[C@H]3OCC[C@H]32)CSC1(C)C` stands 8.59.
As for `Cc1ccccc1CNC(=O)[C@H]1N(C(=O)[C@@H](O)[C@H](Cc2ccccc2)NC(=O)O[C@@H]2C[C@@H]3CCO[C@@H]3C2)CSC1(C)C`, the pIC50 in [11] is 7.89. The pKi on Protease is 9.54.
On Protease, `Cc1ccccc1CNC(=O)[C@H]1N(C(=O)[C@@H](O)[C@H](Cc2ccccc2)NC(=O)O[C@@H]2C[C@@H]3OCO[C@@H]3C2)CSC1(C)C` showed a pKi of 9.19.
The molecule `Cc1cc(N)ccc1CNC(=O)[C@H]1N(C(=O)[C@@H](O)[C@H](Cc2ccccc2)NC(=O)O[C@H]2CO[C@H]3OCC[C@H]32)CSC1(C)C` had a pIC50 in test [11] of 6.28. Moreover, at Protease, the pKi was 9.00.
In the same order, the values of `Cc1cc(CO)ccc1CNC(=O)[C@H]1N(C(=O)[C@@H](O)[C@H](Cc2ccccc2)NC(=O)O[C@H]2CO[C@H]3OCC[C@H]32)CSC1(C)C` are 6.64 and 9.51.
On Protease, `Cc1ccccc1CNC(=O)[C@H]1N(C[C@@H](O)[C@H](Cc2ccccc2)NC(=O)O[C@H]2CCOC2)CSC1(C)C` showed a pKi of 7.06.
Molecule `Cc1ccccc1CNC(=O)[C@H]1N(C(=O)[C@@H](O)[C@H](Cc2ccccc2)NC(=O)O[C@H]2CCOC2)CSC1(C)C` showed a pIC50 in test [11] of 7.70. On Protease, this molecule gave a negative logarithm of the Ki (pKi) of 9.68.
As to `COC(=O)N[C@H](C(=O)N[C@@H](Cc1ccccc1)[C@@H](O)CN(Cc1ccc(-c2ccccn2)cc1)NC(=O)[C@@H](NC(=O)OC)C(C)(C)C)C(C)(C)C` [ATAZANAVIR], the pIC50 was 7.54 in test [1]; 7.33 in test [2]; 7.40 in test [4]; 7.35 in test [5]; 8.52 in test [7]; 6.20 in test [12]. In addition, the “Ratio IC50” value in test [3] is 16; in test [6], 10; in test [8], 13; in test [9] it was 212; in test [10], 15.
